Data: ChEMBL document CHEMBL1156864, “Boron-containing phenoxyacetanilide derivatives as hypoxia-inducible factor (HIF)-1alpha inhibitors” (Bioorg Med Chem Lett, 2010)

How the values were obtained:
[1] = molecular target: Hypoxia-inducible factor 1-alpha (Homo sapiens, UniProt Q16665); assay: Inhibition of hypoxia-induced HIF1alpha activation in human HeLa cells after 12 hrs by HRE-luciferase reporter gene assay; format: cell-based
In short: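 HeLa cells stably carrying HRE(×5)-luciferase reporter, incubated 12 h with or without drug under hypoxic conditions. Supernatant removed, then luciferase assay. IC50 is concentration halving relative light units, read from semi-logarithmic dose–response plots; mean ± SD of triplicates.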

HeLa = assay: Growth inhibition of human HeLa cells after 48 hrs by MTT assay; format: functional
In short: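 HeLa cells exposed 48 h under normoxia to 100 nM–100 μM compound; viable cells measured by MTT. GI50 read from semi-logarithmic dose–response plots; mean ± SD of triplicate samples.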

Sequence of Hypoxia-inducible factor 1-alpha (Q16665 whole entry): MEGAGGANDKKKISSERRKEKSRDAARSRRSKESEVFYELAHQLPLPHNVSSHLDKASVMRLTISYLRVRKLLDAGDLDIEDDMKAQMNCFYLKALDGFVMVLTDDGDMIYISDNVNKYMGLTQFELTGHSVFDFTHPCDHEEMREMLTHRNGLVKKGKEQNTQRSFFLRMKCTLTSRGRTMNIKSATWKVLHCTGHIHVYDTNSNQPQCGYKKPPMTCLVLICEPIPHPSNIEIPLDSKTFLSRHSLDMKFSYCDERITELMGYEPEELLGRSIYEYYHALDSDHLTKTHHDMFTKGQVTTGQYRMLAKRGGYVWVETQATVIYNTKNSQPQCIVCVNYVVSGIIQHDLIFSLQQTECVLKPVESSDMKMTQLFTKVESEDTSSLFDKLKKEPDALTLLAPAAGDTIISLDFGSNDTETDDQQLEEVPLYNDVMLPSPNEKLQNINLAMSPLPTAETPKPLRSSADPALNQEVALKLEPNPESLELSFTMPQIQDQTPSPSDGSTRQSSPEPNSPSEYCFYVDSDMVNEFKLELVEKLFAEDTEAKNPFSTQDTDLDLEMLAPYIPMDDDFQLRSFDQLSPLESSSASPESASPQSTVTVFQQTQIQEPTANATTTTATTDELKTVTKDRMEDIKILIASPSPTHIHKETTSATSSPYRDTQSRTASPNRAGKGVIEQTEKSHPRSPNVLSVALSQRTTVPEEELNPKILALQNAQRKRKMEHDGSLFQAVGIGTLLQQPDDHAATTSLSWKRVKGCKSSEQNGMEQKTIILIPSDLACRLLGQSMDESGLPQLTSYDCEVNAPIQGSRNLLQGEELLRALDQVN

Cc1ccc(OCC(=O)Nc2cc(B(O)O)ccc2O)cc1
IC50 [1]: > 100 µM | GI50 (HeLa): 25.7 µM

CC1(C)OB(c2ccc(O)c(NC(=O)COc3ccc(-c4ccccc4)cc3)c2)OC1(C)C
IC50 [1]: > 100 µM | GI50 (HeLa): 5.8 µM

CCc1ccc(OCC(=O)Nc2cc(B3OC(C)(C)C(C)(C)O3)ccc2O)cc1
IC50 [1]: 91.8 µM | GI50 (HeLa): 8.6 µM

CCc1ccc(OCC(=O)Nc2cc(B(O)O)ccc2O)cc1
IC50 [1]: > 100 µM | GI50 (HeLa): 14.9 µM

O=C(COc1ccc(C2CCCCC2)cc1)Nc1cc(B(O)O)ccc1O
IC50 [1]: 84.8 µM | GI50 (HeLa): 29.2 µM

CC1(C)OB(c2ccc(O)c(NC(=O)COc3ccc(C45CC6CC(CC(C6)C4)C5)cc3)c2)OC1(C)C
IC50 [1]: 3.1 µM | GI50 (HeLa): 16 µM

O=C(COc1ccc(C23CC4CC(CC(C4)C2)C3)cc1)Nc1cc(C(=O)O)ccc1O
IC50 [1]: 3.1 µM | GI50 (HeLa): 51.6 µM

CC1(C)OB(c2ccc(O)c(NC(=O)COc3ccc(C4CCCCC4)cc3)c2)OC1(C)C
IC50 [1]: 70.4 µM | GI50 (HeLa): 13.4 µM

Cc1ccc(OCC(=O)Nc2cc(B3OC(C)(C)C(C)(C)O3)ccc2O)cc1
IC50 [1]: 90.6 µM | GI50 (HeLa): 17.7 µM

O=C(COc1ccc(-c2ccccc2)cc1)Nc1cc(B(O)O)ccc1O
IC50 [1]: > 100 µM | GI50 (HeLa): 85.9 µM

O=C(COc1ccc(C23CC4CC(CC(C4)C2)C3)cc1)Nc1cc(B(O)O)ccc1O
IC50 [1]: 4.6 µM | GI50 (HeLa): 15.2 µM

CC(C)(C)c1ccc(OCC(=O)Nc2cc(B(O)O)ccc2O)cc1
IC50 [1]: 40.3 µM | GI50 (HeLa): 21.3 µM

CC(C)(C)c1ccc(OCC(=O)Nc2cc(B3OC(C)(C)C(C)(C)O3)ccc2O)cc1
IC50 [1]: 35.3 µM | GI50 (HeLa): 12.1 µM
